Source: PubChem
Only some compounds are listed: those with a hit (about 2% of all), similar ones and a draw of the others.
DENV2 CPE: DENV2-induced cell death inhibition; DENV2-infected cells, cytopathic effect rescue, plate reader; CPE inhibition, % at 9.99 µM; 1.7% of 350,000 active; AID 651640; in the data active = CPE inhibition above about 20%, passing the limit was not always enough; inconclusive = no clear call, values can overlap the other calls; tested in BHK-21 cells;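 also: 0% = median of neutral control wells and 100% = median of positive control wells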
E-selectin induc: induces E-selectin expression in human endothelial cells. P16581. HUVEC E-selectin immunofluorescence imaging; normalized: neutral wells 0, TNF-alpha wells 100. activation, % at 7.58 µM. 0.37% of 260,000 active;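 active = mean E-selectin-positive cell signal at least 10% of the positive control, reached in at least 60% of replicates, without over 20% cell loss; inconclusive = no rule given, readout overlaps actives, possibly toxicity-flagged; inactive = the rest, including those meeting only one limit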
Target sequence (P16581 whole entry, looked up): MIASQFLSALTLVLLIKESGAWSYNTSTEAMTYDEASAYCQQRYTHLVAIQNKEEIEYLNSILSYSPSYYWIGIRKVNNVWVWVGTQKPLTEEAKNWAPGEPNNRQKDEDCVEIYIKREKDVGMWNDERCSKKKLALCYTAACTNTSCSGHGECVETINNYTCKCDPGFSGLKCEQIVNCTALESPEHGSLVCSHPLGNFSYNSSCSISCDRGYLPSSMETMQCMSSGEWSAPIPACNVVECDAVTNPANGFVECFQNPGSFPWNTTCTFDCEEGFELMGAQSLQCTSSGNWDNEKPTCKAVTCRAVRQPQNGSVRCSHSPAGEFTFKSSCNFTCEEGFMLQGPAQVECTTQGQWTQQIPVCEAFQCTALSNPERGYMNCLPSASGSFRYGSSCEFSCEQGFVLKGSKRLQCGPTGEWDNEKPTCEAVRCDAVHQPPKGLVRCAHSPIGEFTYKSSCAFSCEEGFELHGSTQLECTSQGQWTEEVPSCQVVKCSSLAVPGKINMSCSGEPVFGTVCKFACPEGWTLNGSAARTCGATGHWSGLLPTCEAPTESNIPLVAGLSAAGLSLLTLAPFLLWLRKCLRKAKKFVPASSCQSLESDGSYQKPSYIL
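System: HUVEC, human umbilical vein endothelial cells; quantity: 3,000 cells/well; buffer or medium: EGM-2 medium, gelatin-coated wells; dosing: single-point compound dose; detection: immunofluorescence imaging; evaluation: % PE-positive cells; benchmarks: TNF-alpha, DMSO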
Xi reactivation: activators of X-chromosome reactivation in mouse fibroblasts; XiGFP mouse fibroblasts, % GFP-positive cells imaging, 3 d; cells co-treated with 5-aza-dC sensitizer; scaled so ellipticine positive control = 100%; activation, % at 7.58 µM; 0.055% of 360,000 active; AID 743238;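 active = mean normalized replicate activation at least 10% and every replicate at or above 10%; inconclusive = only one of the two criteria met; inactive = mean below 10% and not all replicates reach 10%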;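 also: 0% = median of on-plate neutral control wells and 100% = ellipticine 6 µM median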
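Assay system: SV40-immortalized XiGFP fibroblast cells, line 68-5-11; buffer or medium: DMEM plus 5-aza-dC sensitizer; compound: one concentration, pinned; timing: compounds 3 days, fix/stain 15 min at room temperature; benchmarks: positive control ellipticine, 6 µM final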
S100A4 MyoIIA: inhibitors of human S100A4 binding to myosin IIA peptide. P26447. S100A4/TAMRA-MyoIIA peptide fluorescence polarization. inhibition, % at 10.7 µM. 0.14% of 360,000 active;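 active = mean inhibition of at least 70% across replicates, with every replicate also reaching that level; inconclusive = mean inhibition reaches 70% but some replicates fall short; inactive = mean inhibition below 70%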
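assay system = human S100A4 monomer with TAMRA-labelled myosin IIA peptide | also added = labelled myosin peptide probe, 5 nM | incubation = 5 min between mix addition and reading | control set = DMSO and TFP controls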
An asterisk follows results filed as active; ? = inconclusive; · = no result given; ! = not active in a repeat.

SMILES	DENV2 CPE	E-selectin induc	Xi reactivation	S100A4 MyoIIA
COc1cccc(-c2ccc3c(c2)[C@H]2[C@H](CCN2S(=O)(=O)c2ccccc2C)[C@H](CO)N3)c1	38.6*	0.4	-0.1	-1.6
C[C@H]1C=C(C(=O)N2CCN(Cc3ccc4c(c3)OCO4)CC2)O[C@@H](OCc2ccc(CO)cc2)C1	23.6*!	-0.1	0.3	8.9
CN(C)CC#Cc1ccc([C@H]2[C@@H](CO)N3CCCCN(C(=O)c4ccc5c(c4)OCO5)C[C@H]23)cc1	22.3*	-0.3	0.2	-3.3
C[C@@H]1CCCCO[C@H](CN(C)C(=O)Nc2ccc(F)cc2)[C@@H](C)CN([C@@H](C)CO)C(=O)c2cc(NS(=O)(=O)c3ccccc3)ccc2O1	-10.9	0.0	-1.0	-15.2
C[C@H](CO)N1C[C@H](C)[C@H](CN(C)Cc2ccccc2)Oc2c(NC(=O)C3CCCCC3)cccc2C1=O	4.5	-0.2	0.2	4.5
Cc1ccc(S(=O)(=O)NC(=O)C2(C)CCN2C(=O)c2ccc(C(F)(F)F)nc2C)cc1 (stereo not drawn)	51.4*	0.0	0.3	-4.4
O=C(COC(=O)CN1C(=O)C2CCCCC2C1=O)Nc1cc(S(=O)(=O)N2CCOCC2)ccc1Cl (stereo not drawn)	87.7*	-1.2	0.0	0.6
CCC(=O)Nc1ccc2c(c1)C(=O)N(C)C[C@@H](OC)[C@H](C)CN(Cc1ccccc1F)[C@@H](C)CO2	-5.3	-0.4	0.0	8.6
CCCNC(=O)N(C)C[C@H]1Oc2ncc(C3=CCCC3)cc2C(=O)N([C@H](C)CO)C[C@@H]1C	7.8	133.9*	-0.8	-16.9
COc1ccc(CC(N)c2csc(NC(=O)Nc3ccccc3-c3ccccc3)n2)cc1 (stereo not drawn)	12.4	0.0	0.0	-4.4
CCC(=O)N1CC2(C1)[C@@H](c1ccccc1)[C@@H](CO)N2Cc1ccccc1F	23.7*	0.4	0.1	-7.8
COc1ccc2c3c([nH]c2c1)[C@H](CO)N(C(=O)CN(C)C)CC31CN(CC2CCOCC2)C1	2.8	-0.3	0.4	5.8
C[C@@H]1CCCCO[C@H](CN(C)S(=O)(=O)c2cccs2)[C@@H](C)CN([C@@H](C)CO)C(=O)c2cc(NS(=O)(=O)c3cccs3)ccc2O1	10.1	0.2	0.4	103.2*
COc1cc(OC)cc(-c2c(-c3cccs3)c3cc(-c4ccc(N(C)C)nc4)ccc3n2C)c1	33.6*	0.2	0.0	0.0
CCN(C[C@@H]1N[C@@H](CO)[C@H]1c1ccc(-c2ccccc2)cc1)C(=O)COC	23.6*	-0.1	0.0	3.9
C[C@@H]1CN([C@@H](C)CO)C(=O)c2cc(NC(=O)Cc3cn(C)c4ccccc34)ccc2O[C@H]1CN(C)C(=O)Nc1ccc2c(c1)OCO2	1.4	·	-0.8	9.4
CC(C)(C)[C@H]1C=C(C(=O)N2CCOCC2)O[C@@H](OCc2ccc(CO)cc2)C1	35.7*!	0.0	0.0	-1.7
COc1ccc(S(=O)(=O)Nc2ccc3c(c2)C(=O)N([C@@H](C)CO)C[C@@H](C)[C@@H](CN(C)Cc2ccncc2)OCCCC[C@H](C)O3)cc1	36.5*	0.3	-0.4	-0.8
Cc1ccc(S(=O)(=O)NC(=O)C2(C)CCN2C(=O)Cc2cccs2)cc1 (stereo not drawn)	49.5*	0.0	0.0	-3.5
COc1ccc(CNC(=O)C(C)N2C(=O)NC3(CCCCCCC3)C2=O)cc1 (stereo not drawn)	86.7*	0.0	0.0	1.6
CC=Cc1ccc2n(c1=O)C[C@H]1[C@H](CO)[C@@H](C(=O)NCC(F)(F)F)[C@@H]2N1C(=O)C1CC1 (mixture of isomers)	59.2*	0.1	-0.1	-4.6
Cc1noc(C)c1NC(=O)Nc1ccc2c(c1)C(=O)N([C@H](C)CO)C[C@H](C)[C@H](CN(C)Cc1ccc(Cl)c(Cl)c1)OCCCC[C@H](C)O2	26.6*	0.0	0.0	9.1
CN(C)c1ccc(NC(=S)NC23CC4CC(CC(C4)C2)C3)cc1	-3.0	73.3*	0.3	-4.6
C[C@H]1CN([C@@H](C)CO)C(=O)c2cc(NC(=O)CCCCCC(=O)Nc3ccccc3N)ccc2O[C@H]1CN(C)S(=O)(=O)c1cccs1	0.3	·	1.1	98.3*
CNC(=O)C[C@@H]1CC[C@@H]2[C@@H](COc3ccc(NC(=O)c4ccc(F)c(F)c4)cc3C(=O)N2C)O1	-2.7	0.1	0.9	-3.6
SMILES	DENV2 CPE	E-selectin induc	Xi reactivation	S100A4 MyoIIA
CCOC(=O)c1c(C)[nH]c(C)c1C(=O)COC(=O)c1cccnc1Cl	6.4	-0.2	-0.2	-1.5
C[C@H]1CCCCO[C@H](CN(C)C(=O)Nc2ccc(F)cc2)[C@@H](C)CN([C@@H](C)CO)C(=O)c2cc(NC(=O)Nc3ccc(F)cc3)ccc2O1	45.5*	·	0.5	-15.2
CCOC(=O)/C(=C\C=C1/Sc2ccccc2N1CC)C(C)=O	-2.8	0.7	0.5	-10.8
C[C@@H]1CN([C@H](C)CO)C(=O)c2cc(/C=C/c3ccccc3)cnc2O[C@H]1CN(C)S(=O)(=O)c1ccc(F)cc1	-7.3	1.7	0.0	-0.1
CC(=O)N1[C@@H]2Cn3c(ccc(-c4ccc(F)cc4)c3=O)[C@H]1[C@@H](C(=O)N(C)C)[C@@H]2CO	27.2*	0.3	0.4	3.3
COC(=O)[C@]1(Cc2ccccc2)N[C@H](CN(C)C(C)=O)[C@@H]2C(=O)N(C)C(=O)[C@@H]21	22.5*	0.2	-0.1	-10.2
COC(=O)[C@@](C)(O)C1(C(=O)SC(C)(C)C)CC1	130.0*	-0.1	0.0	-2.4
CCCCc1c(C)nc2ccccc2c1SCCC(=O)O	-4.9	·	0.0	2.1
Cc1ccc(S(=O)(=O)Nc2ccc3c(c2)C(=O)N([C@H](C)CO)C[C@H](C)[C@H](CN(C)S(=O)(=O)c2c(C)noc2C)OCCCC[C@H](C)O3)cc1	30.8*	·	0.3	-15.3
COc1ccc(-c2ccc3c(c2)[C@@H]2[C@@H](CCN2C(=O)C2CCCC2)[C@H](CO)N3C)cc1	16.6	-0.1	0.0	-9.9
CC1(C(=O)NS(=O)(=O)c2cccc(Cl)c2)CCN1C(=O)COc1ccc(Cl)cc1 (stereo not drawn)	85.5*	-0.2	0.2	-4.0
CCOc1ccc(NC(=S)NC23CC4CC(CC(C4)C2)C3)cc1	12.0	·	0.1	1.0
CCCN(C)C[C@H]1Oc2ncc(C#CCN(C)C)cc2C(=O)N([C@H](C)CO)C[C@H]1C	?	-0.3	-1.2	1.2
O=S1(=O)CCOCCCN1Cc1ccccc1Br	33.4*	·	0.0	0.8
COc1ccc(N2CCN(CC(O)COc3ccc(F)cc3)CC2)cc1 (stereo not drawn)	51.9*	·	-0.1	6.4
COc1ccc(OC)c(/C=N\NC(=O)c2cc3c(ccc4ccccc43)o2)c1	-3.2	-0.1	0.2	-49.6
COc1ccc(S(=O)(=O)NCC2CCCO2)cc1NC(=O)c1ccccc1 (stereo not drawn)	-3.1	-0.2	0.0	-2.6
CC(C)NC(=O)N(C)C[C@@H]1Oc2c(NC(=O)Nc3cccc4ccccc34)cccc2C(=O)N([C@H](C)CO)C[C@H]1C	17.7	0.0	0.7	100.6*
O=C(CSc1nc(=O)n2ccccc2n1)N1N=C(c2cccs2)CC1c1ccc(F)cc1 (stereo not drawn)	59.5*	3.3	-0.1	-2.9
COc1ccccc1-c1ccc([C@H]2[C@@H](CO)N[C@@H]2CNC(=O)C2CCCC2)cc1	24.9*	0.0	0.0	4.4
C[C@@H]1CN([C@H](C)CO)C(=O)c2cc(-c3cccnc3)cnc2O[C@H]1CN(C)C	·	0.8	-0.8	-12.1
CC(C)NC(=O)Nc1ccc2c(c1)C(=O)N([C@@H](C)CO)C[C@H](C)[C@@H](CN(C)S(=O)(=O)c1ccccc1)OCCCC[C@H](C)O2	-1.5	0.0	-0.2	-10.8
